The values that follow come from ChEMBL document CHEMBL1125054, “1-(aminoalkyl)-2-phenylindoles as novel pure estrogen antagonists” (J Med Chem, 1990).

The structures appear in SMILES notation.

Test [1] addresses Estrogen receptor (Bos taurus) (UniProt Q9XSB5+P49884). Put plainly: Relative binding affinity to calf uterine estrogen receptor. Type of test: protein assay. An outline of the steps: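 Calf uterine cytosol (105000g supernatant, 3 mg/mL protein in the assay) in Tris/EDTA/NaN3 buffer pH 7.5, with 5 nM 17β-[3H]estradiol and competitor at 10^-9–10^-5 M. Incubated 18 h at 4 °C; bound and free ligand separated with dextran-coated charcoal. Nonspecific binding defined with 5 μM estradiol. RBA = ratio of molar concentrations of estradiol and compound giving 50% displacement × 100.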

Test [2] deals with T1, Estrogen receptor (Mus musculus) (UniProt O08537+P19785). Kind of test: Anti-uterotrophic effect in mice at 125 ug. Type of test: functional. The method, boiled down:
(§1)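 Immature female NMRI mice (20 days old), groups of 6-10, injected sc in olive oil (100 μL/animal) on three consecutive days with test compound plus 0.4 μg estrone per animal and day. Killed 24 h after last injection; uteri fixed in Bouin solution, dried at 100 °C for 24 h. Relative uterine weight = uterine dry weight (mg)/body weight (g) × 100; mean of six animals ± SD.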

Test [3] concerns the target T1, Estrogen receptor (Mus musculus). Put plainly: Anti-uterotrophic effect in mice at 25 ug. Type of test: functional. The method, boiled down:
as §1

Test [4] has the same target. Put plainly: Anti-uterotrophic effect in mice at 5 ug. Type of test: functional. An outline of the steps:
as §1

The target is the same in test [5]. Kind of test: Uterotrophic effect in mice at 125 ug. Type of test: functional, tissue-based. As to conditions: Uterus. The method, boiled down: (§2)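 Immature NMRI female mice, 20 days old, groups of 6-10, received test compound in olive oil (100 μL/animal) sc on three consecutive days; vehicle controls were included. At 24 h after the last dose, uteri were fixed in Bouin solution and dried at 100 °C for 24 h. Read-out was uterine dry weight (mg)/body weight (g) × 100, mean of six animals ± SD.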

Test [6] shares this target. Kind of test: Uterotrophic effect in mice at 25 ug. Type of test: functional, tissue-based. As to conditions: Uterus. An outline of the steps: as §2
For test [7] the target is unchanged. Kind of test: Uterotrophic effect in mice at 5 ug. Type of test: functional, tissue-based. The note with it: Uterus. An outline of the steps: as §2
For test [8] the target is unchanged. Kind of test: Percent inhibition of uterotrophic effect in mice at 125 ug dose. Type of test: functional. An outline of the steps:
(§3)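 Mice were immature female NMRI (20 days old) given sc injections in olive oil on three consecutive days, each containing 0.4 μg estrone plus test compound. Uteri were weighed dry 24 h after the last injection. Antagonism (%) = 100 − [(W_S,T − W_V)/(W_S − W_V) × 100], with relative uterine weights from estrone+compound, estrone alone and vehicle controls. Significance was tested by Mann-Whitney U test.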

For test [9] the target is unchanged. Kind of test: Percent inhibition of uterotrophic effect in mice at 5 ug dose. Type of test: functional. An outline of the steps:
as §3

Test [10] shares this target. Put plainly: Percent inhibition of uterotrophic effect in mice at 25 ug dose. Type of test: functional. An outline of the steps:
as §3

Test [11] has the same target. Kind of test: Uterotrophic effect in mice at 1 ug. Type of test: functional, tissue-based. As to conditions: Uterus. The method, boiled down:
as §2

For test [12] the target is unchanged. Put plainly: Anti-uterotrophic effect in mice at 1 ug. Type of test: functional. The method, boiled down: as §1
Test [13] has the same target. Kind of test: Percent inhibition of uterotrophic effect in mice at 1 ug dose. Type of test: functional. The method, boiled down:
as §3

T1 sequence (O08537 whole entry, looked up): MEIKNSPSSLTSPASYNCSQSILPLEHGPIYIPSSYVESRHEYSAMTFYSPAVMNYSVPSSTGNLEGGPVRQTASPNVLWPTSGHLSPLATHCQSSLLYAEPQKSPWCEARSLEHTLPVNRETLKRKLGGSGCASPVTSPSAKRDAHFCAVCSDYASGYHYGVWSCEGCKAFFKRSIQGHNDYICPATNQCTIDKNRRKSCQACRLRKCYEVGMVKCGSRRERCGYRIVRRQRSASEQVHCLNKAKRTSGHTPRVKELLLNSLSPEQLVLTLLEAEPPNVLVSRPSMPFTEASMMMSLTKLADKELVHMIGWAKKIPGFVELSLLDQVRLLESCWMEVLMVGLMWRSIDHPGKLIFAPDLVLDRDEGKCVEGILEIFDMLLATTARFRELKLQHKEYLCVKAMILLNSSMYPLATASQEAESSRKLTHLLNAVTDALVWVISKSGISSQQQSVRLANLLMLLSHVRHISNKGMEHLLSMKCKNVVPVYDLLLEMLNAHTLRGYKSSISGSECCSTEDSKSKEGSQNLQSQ
T1 sequence (P19785 whole entry, looked up): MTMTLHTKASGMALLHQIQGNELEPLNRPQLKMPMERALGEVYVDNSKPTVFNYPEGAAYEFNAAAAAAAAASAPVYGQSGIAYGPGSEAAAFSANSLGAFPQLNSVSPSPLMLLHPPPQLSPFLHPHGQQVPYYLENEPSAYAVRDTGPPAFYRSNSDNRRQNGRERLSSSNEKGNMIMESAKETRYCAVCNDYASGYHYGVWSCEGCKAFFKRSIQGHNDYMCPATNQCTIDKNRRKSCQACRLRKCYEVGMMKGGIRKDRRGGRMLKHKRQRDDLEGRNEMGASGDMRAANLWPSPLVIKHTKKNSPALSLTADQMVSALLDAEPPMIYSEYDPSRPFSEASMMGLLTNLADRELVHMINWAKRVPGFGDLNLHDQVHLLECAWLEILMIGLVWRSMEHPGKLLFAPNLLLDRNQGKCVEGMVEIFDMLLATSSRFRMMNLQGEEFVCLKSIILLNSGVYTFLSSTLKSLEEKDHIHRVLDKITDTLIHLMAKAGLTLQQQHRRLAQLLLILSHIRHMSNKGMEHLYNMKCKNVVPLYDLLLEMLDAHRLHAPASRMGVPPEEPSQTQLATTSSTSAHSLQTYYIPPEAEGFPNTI

With `CCN(CC)CCCCCCC1C(c2ccc(O)cc2)=C(C)c2cc(O)ccc21` (stereo unspecified), the relative binding affinity (RBA) in test [1] is 14. Moreover, the Relative uterine weight is 30.9 in test [2]; 52.5 in test [3]; 46 in test [4]; 22.4 in [5]; 18.2 in [6]; 16.1 in test [7]. Besides, the inhibition in test [8] worked out at 61%; in test [9] it was 23%.

Consider `CC1=C(c2ccc(O)cc2)C(CCCCCCN2CCOCC2)c2ccc(O)cc21` (stereo unspecified), for which the relative binding affinity (RBA) in [1] is 10. Besides, the Relative uterine weight in test [2] turned out to be 18; in test [3], 47.7; in test [4], 51.2; in [5], 17.4; in [6], 21.8; in [7], 19.5. Further, the inhibition is 102% in [8], 18% in test [10] and 8% in [9].

In test [1], `CC1=C(c2ccc(O)cc2)C(CCCCCCCCN2CCCC2)c2ccc(O)cc21` (stereo unspecified) registered a relative binding affinity (RBA) of 7.6.

The compound `CNCCCCCCC1C(c2ccc(O)cc2)=C(C)c2cc(O)ccc21` (stereo unspecified) returned a relative binding affinity (RBA) in test [1] of 27. Besides, the Relative uterine weight in test [2] turned out to be 33.7; in test [4] it was 38.1; in test [11], 14.4; in [5], 34; in test [7] it was 22.8. Further, the inhibition turned out to be 59% in test [8] and 49% in [9].

In [1], `CC1=C(c2ccc(O)cc2)C(CCCCN2CCCC2)c2ccc(O)cc21` (stereo unspecified) returned a relative binding affinity (RBA) of 3.6. Also, the Relative uterine weight came to 43.7 in test [12]; 25.5 in test [2]; 16.2 in test [3]; 47.6 in [4]; 7.6 in [11]; 6.4 in test [5]. The values for the Relative uterine weight in [6] and in [7] were 6.4 and 8, respectively. Also, the inhibition in [13] came out at 5%; in test [8] it was 53%; in test [10], 78%.

Turning to `CC1=C(c2ccc(O)cc2)C(CCCCCCN(C)C)c2ccc(O)cc21` (stereo unspecified), the relative binding affinity (RBA) in test [1] was 12.

For the compound `CC1=C(c2ccc(O)cc2)C(CCCCCCN2CCCC2)c2ccc(O)cc21` (stereo unspecified), the Relative uterine weight in test [12] was found to be 45.8; in test [2] it was 8.9; in test [3], 14.4; in test [4] it was 15.4; in test [11] it was 12.5; in [5] it was 14.1. Besides, the Relative uterine weight amounted to 13.9 in test [6] and 9 in test [7]. Moreover, the inhibition in test [13] was determined as 20%; in [8], 117%; in test [10], 103%; in test [9], 100%.

As for `Oc1ccc(C2=Cc3cc(O)ccc3C2CCCCCCN2CCCC2)cc1` (stereo unspecified), the relative binding affinity (RBA) in [1] is 2.3.

In test [1], `CC1=C(c2ccc(O)cc2)C(CCCCCCCN)c2ccc(O)cc21` (stereo unspecified) returned a relative binding affinity (RBA) of 11.

Regarding `CC1=C(c2ccc(O)cc2)C(CCCCCCN)c2ccc(O)cc21` (stereo unspecified), in test [1], the relative binding affinity (RBA) was 25. Moreover, the Relative uterine weight came to 65.9 in [12]; 16.2 in test [2]; 15 in [3]; 30.1 in test [4]; 10.9 in test [11]; 16.9 in test [5]. Moreover, the Relative uterine weight in test [6] came out at 12.4; in test [7] it was 11.9. Besides, the inhibition in test [8] stood at 99%; in test [10] it was 102%; in [9], 68%.

Compound `CC1=C(c2ccc(O)cc2)C(CCCCCCN2CCCCC2)c2ccc(O)cc21` (stereo unspecified) displayed a relative binding affinity (RBA) in test [1] of 23. Further, the Relative uterine weight in [2] was 22.3; in test [4] it was 28.9; in test [5] it was 24.7; in test [6], 21.4; in test [7], 19.7. The inhibition in test [8] was 98%; in [9], 71%.

`CC1=C(c2ccc(O)cc2)C(CCCCCCNCc2ccccc2)c2ccc(O)cc21` (stereo unspecified) had a relative binding affinity (RBA) in test [1] of 15. In addition, the Relative uterine weight in [2] is 40.8; in test [3], 44.6; in test [4] it was 53.2; in test [5], 34; in test [6] it was 23.6; in test [7] it was 17.8. Moreover, the inhibition is 51% in test [8], 43% in [10] and 25% in test [9].

With `Oc1ccc(C2=Cc3cc(O)ccc3C2CCCCCCN2CCCCC2)cc1` (stereo unspecified), the relative binding affinity (RBA) in [1] is 1.3.

Usually inhibition stands for the change of the read-out against control, counted positive when it falls.
